According to ChEMBL document CHEMBL1828544, “Structural modification of honokiol, a biphenyl occurring in Magnolia officinalis: the evaluation of honokiol analogues as inhibitors of angiogenesis and for their cytotoxicity and structure-activity relationship” (J Med Chem, 2011):
Active and inactive are the calls of the source. The calls are words filed in the database; no cut-off is given here.

Key:
[1] = Antiproliferative activity against mouse LL/2 cells after 24 hrs by MTT assay; assay type: functional, cell-based; details: Lewis lung carcinoma
Summary of the method: (§1)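 Cells (5 × 10^3/well) kept at 37 °C, 5% CO2 and treated with varied compound concentrations for 24 h. MTT given for a further 3 h, precipitate dissolved in DMSO, absorbance taken at 570 nm. IC50 calculated from percentage growth relative to untreated control.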

HUVEC [2] = assay: Antiangiogenic activity against human HUVEC cells assessed as inhibition of tube formation at 20 uM after 12 hrs by matrigel-based assay; assay type: functional
Summary of the method: (§2)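 HUVECs (1 × 10^4) in DMEM with compound (20 μM) plated on Matrigel that had set at 37 °C for 45 min; controls got DMEM alone. After 12 h at 37 °C, capillary networks were photographed and intact tubes counted in five random regions. Inhibition expressed as percentage of control.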

HUVEC [3] = assay: Antiproliferative activity against human HUVEC cells after 24 hrs by MTT assay; assay type: functional, cell-based
Summary of the method: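 Primary HUVECs grown on gelatin in M-199 with 20% FBS, 10 ng/mL bFGF, 2 ng/mL VEGF, 5% CO2, 37 °C. Cells (5 × 10^3/well) exposed to a range of compound concentrations for 24 h. MTT added for 3 h, formazan dissolved in DMSO, absorbance read at 570 nm. IC50 from percentage growth versus untreated control.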

HUVEC [4] = assay: Antimigratory activity against human HUVEC cells at 20 uM after 24 hrs by wound-healing assay; assay type: functional, cell-based
Summary of the method: (§3)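 HUVEC monolayers grown overnight to confluence on 0.1% gelatin, scratched with pipet tips, washed, then kept in serum-free DMEM with compound (20 or 40 μM) for 24 h at 37 °C, 5% CO2; control serum-free DMEM. Migrated cells counted manually from images at 0 and 24 h, three random fields; three independent experiments, mean ± SE.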

HUVEC [5] = assay: Antimigratory activity against human HUVEC cells assessed as migration rate at 40 uM after 24 hrs by wound-healing assay relative to control; assay type: functional; summary of the method: as §3
Danio rerio [6] = species: Danio rerio; assay: Antiangiogenic activity in fli-1:enhanced GFP expressing transgenic zebrafish embryo assessed as inhibition of neovacularisation at 10 uM after 24 hrs relative to control; assay type: functional
Summary of the method: (§4)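 fli-1:EGFP transgenic zebrafish embryos sorted at about 6 hpf (6 per well), exposed in embryo water to compound at 5–40 μM for 24 h. Then anesthetized with 0.05% 2-phenoxyethanol, photographed and quantified.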

Danio rerio [7] = species: Danio rerio; assay: Antiangiogenic activity in fli-1:enhanced GFP expressing transgenic zebrafish embryo assessed as inhibition of neovacularisation at 5 uM after 24 hrs relative to control; assay type: functional; summary of the method: as §4
Danio rerio [8] = species: Danio rerio; assay: Antiangiogenic activity in fli-1:enhanced GFP expressing transgenic zebrafish embryo assessed as inhibition of neovacularisation at 20 uM after 24 hrs relative to control; assay type: functional; summary of the method: as §4
A549 = assay: Antiproliferative activity against human A549 cells after 24 hrs by MTT assay; assay type: functional, cell-based; details: A549, 24 h; summary of the method: as §1
HepG2 = assay: Antiproliferative activity against human HepG2 cells after 24 hrs by MTT assay; assay type: functional, cell-based; details: HepG2, 24 h; summary of the method: as §1
Danio rerio [9] = species: Danio rerio; assay: Antiangiogenic activity in fli-1:enhanced GFP expressing transgenic zebrafish embryo assessed as inhibition of dorsal longitudinal anastomic vessel sprouts after 48 hrs; assay type: functional, organism-based
Summary of the method: (§5)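 Transgenic fli-1:EGFP zebrafish embryos (GFP across endothelium) sorted at about 6 hpf, 6 per well, with dead or unhealthy ones removed. Compound (10, 20, 40 μM) added to embryo water (0.2 g/L instant ocean salt) from 6 hpf for 48 h. Embryos then anesthetized in 0.05% 2-phenoxyethanol, imaged, and intersomitic and dorsal longitudinal anastomotic vessel sprouts assessed.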

Danio rerio [10] = species: Danio rerio; assay: Antiangiogenic activity in fli-1:enhanced GFP expressing transgenic zebrafish embryo assessed as inhibition of intersomitic vessel sprouts after 48 hrs; assay type: functional, organism-based; summary of the method: as §5
HUVEC [11] = assay: Antimigratory activity against human HUVEC cells after 24 hrs by wound-healing assay relative to honokiol; assay type: functional; summary of the method: as §3
HUVEC [12] = assay: Antiangiogenic activity against human HUVEC cells assessed as inhibition of tube formation at 20 uM after 12 hrs by matrigel-based assay relative to honokiol; assay type: functional; summary of the method: as §2
Danio rerio [13] = species: Danio rerio; assay: Antiangiogenic activity in fli-1:enhanced GFP expressing transgenic zebrafish embryo assessed as inhibition of neovacularisation at 40 uM after 24 hrs relative to control; assay type: functional; summary of the method: as §4

Compound | IC50 [1] [µM] | inhibition at 20 µM (HUVEC [2]) [%] | IC50 (HUVEC [3]) [µM] | Activity (HUVEC [4]) | Migration rate relative to control (HUVEC [5]) [%] | inhibition (INH) (Danio rerio [6]) [%] | inhibition (INH) (Danio rerio [7]) [%] | inhibition (INH) (Danio rerio [8]) [%] | IC50 (A549) [µM] | IC50 (HepG2) [µM] | inhibition (Danio rerio [9]) | inhibition (Danio rerio [10]) | fold change (FC) (HUVEC [11]) | fold change (FC) (HUVEC [12]) | inhibition (INH) (Danio rerio [13]) [%]
C=CCc1ccc(O)c(-c2ccc(O)c(CC=C)c2)c1 [HONOKIOL] | 65.4 | 51.4 | 52.6 | Active | 38.5 | 25 | <25 | 50 | – | – | – | – | – | – | –
C=CCc1cc(C=O)c(O)c(-c2ccc(O)c(CC=C)c2)c1 | 65.3 | 41.2 | 46.2 | Active | 34.2 | 25 | <25 | 25 | 43.6 | 32.9 | – | – | – | – | –
C=CCc1cc(C=O)c(O)c(-c2cc(C=O)c(O)c(CC=C)c2)c1 | 21.7 | 21.3 | 15.1 | Active | 21.2 | 25 | <25 | 50 | 30.2 | 10.7 | Dose-dependent effect | Dose-dependent effect | 1.5 | 2.5 | –
C=CCc1cc(C=O)c(OC)c(-c2ccc(O)c(CC=C)c2)c1 | 20.4 | 82.5 | 32.5 | Active | 63.2 | <25 | <25 | 25 | 28.6 | 20.9 | – | – | – | – | 25
C=CCc1ccc(O)c(-c2ccc(OC)c(CC=C)c2)c1 [METHYLHONOKIOL] | 68.8 | 34.9 | 55.8 | Active | 54.2 | <25 | <25 | 25 | – | 55.3 | – | – | – | – | 25
